From the RNAGym collection of RNA variant scans (doi:10.1126/science.aae0568)
Variants at the floor of the assay were thinned out.

B1: tRNA (parent)
chain: GUUCCGUUGGCGUAAUGGUAACGCGUCUCCCUCCUAAGGAGAAGACUGCGGGUUCGAGUCCCGUACGGAACG

Variants of: B1
Test: yeast fitness relative to wild type (ratio to wild type); higher = fitter; tRNA-Arg(CCU), competitive growth, 37 C, YPD
Method in brief: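 Changes in genotype frequencies gave Darwinian fitness relative to wild type. Frequencies were read by 100-nucleotide paired-end sequencing of gene amplicons before and after pooled Saccharomyces cerevisiae strains, carrying tRNA-Arg(CCU) gene variants at the native locus, were competed in YPD at 37°C for 24 hours in six replicates. A genotype was kept only with ≥ 100 starting reads, and estimates < 0.5 were set to 0.5.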

Yeast fitness, 0.624:
GUUCCGUUGGUGUCAUGGUAACGCGUCUCCCUCCUAAGGAGAAGACUGCGGGUUCGAGUCCCGUACGAAACG

Yeast fitness, 0.543:
GUUCCGUUGGUGUACUGGUAACGCGUCUCCCUCCUAAGGUGAAGACUGCGGGUUCGAGUCCCGUACGGAACG

Yeast fitness, 0.632:
GUUCCGUUGGUGUUAUGGUAACGCGUUUCCCUCCUUAGGAGAGGAUUGCGGGUUCGAGUCCCGUACGGAACG

Yeast fitness, 0.54:
GUUCCGUUGGUGUUAUGGUAACGGGUCUCCCUCCUAAGGAGGAGACUGCGGGUUCGAGUCCCGUACGGAACG

Yeast fitness, 0.658:
GUUCCGUUGGUGUGAUGGAAACGCGUCUCCCUCCUAAGGAGAAGACUGCGGGUUCGAGUCCCGUACGGAACG

Yeast fitness, 0.552:
GUUCCGUUGGUGUUAUGAUAACGCGUCUCCCUCCUAAGGAACAGACUGCCGGUUCGAGUCCCGUACGGAGCG

Yeast fitness, ≤ 0.5:
GUUCCGUUGGUGUCAUGGUAACGCGUUUCCUUACUAAGGAGAAGACUGCGGGUUCGAGUCCCGUACCGAACG
GUUCCGUUGGUGUCAUGGUAACGCGUCUUGCUCCUAAGGGGAAGACUGAGGGUUCGAGUCCCGUACGGAACG
GUUCCGUUGGUGUCAUAGUAACACGUCUGCCUCCUAAGGAGCAGACUGCGGGUUCAAGUCCUGUACGGAACG
GUUCCGUUGGUGUCAUGGUAACACGCCUCCCUCCUAAGGAGAAGACUGCGGGUUUGAGUCCCGUACGGAACG
GUUCCGUUGGUGUCAUGGUAACGCGUCUCCCUCCUAAGGAGAAGACUGCGGGUUCGAGUCCCCUACGGAACG
GUUCCGUUGGUGUGAUGGUGACGGGUCUCCCUCCUAAGGAGAAGACUGCGGGUUCGAGUCCCGUACGGAACG
GUUCCGUUGGUGUGAUGGUACCGCGUCUUCCUCCUAGGGAGAAGACUGCGGGUUUGAGUCCCGUACGGAACG
GUUCCGUUGGUGUGAUGGUAACGCGUCUCCCUCCUACGGAGAAGACUGUGGGUUCGAGUCCCGUACGGAACG
GUUCCGUUGGUGUGAUGGUAACGGGUUUCCCUCCUGAGGAACAGACUGCGGGUUCGAGUCCCGUACGGAACG
GUUCCGUUGGUGUGAUGGUAACGGGUUUCCCUCCUAAGGAACAGACUGCGGGUUCGAGUCCCGUACGGAACG
GUUCCGUUGGUGUGAUGGUAACGGGUUUCCCUCCUAAGGAACAGACUGCGGGUUCGAGUCCCGUAUGGAACG
GUUCCGUUGGUGUGAUGGUAACGCGUAUCCCUCCUAAGGAGAAGACUACGGGAUCGAGUCGCGUACGGAACG
GUUCCGUUGGUGUGAUGGUAACGCGUCUUCCUCCUAAGAAGAAGACUGCGGGUUCGAGUCCCGUACGGAACG
GUUCCGUUGGUGUGAUGGUAACGCGUCUCCAUCCUAAGGAGGAGACUGCGGGUUCGAGUCCCGUACGGAACG
GUUCCGUUGGUGUGAUGGUAACGCGUCUCCAUCCUAAGGAGAAGACUGCGGGUUUGAGUCCCGUACGAAACG
GUUCCGUUGGUGUGAUGGUAACGCGUCUCCCUCCUAAGGAGAAGACUGAGGGUUCGAGUCCCGUACGGAACG
GUUCCGUUGGUGUGAUGGUAACGCGUCUCCCUCCUAAGGAGAAGACUGCGGGUUCGAAUCCCGUACGGCACG
GUUCCGUUGGUGUGAUGGUAACGCGUCUCCCUCCCAAGGAGAAGACUGCGGGUUCGAGUCCCGUACGGAUCG
GUUCCGUUGGUGUUAUGGUAACGCGUCUCCCUCCUAAGGGGCGGACUGCGGGUUCGAGUCCCGUACGGAACG
GUUCCGUUGGUGUUAUGGUAACGGGUCUCCCUCCUAAGGAGAAGACUGCGGGUUUGAGUCCCGUACGGAACG
GUUCCGUUGGUGUUAUGGUAACGGGUCUCCCUCCUAAGGAGAAAACUGUGGGUUCGAGUCCCGUACGGAACG
GUUCCGUUGGUGUUAUGGUAACGCGUUUCCCUCCUUAGGAGAGGAUUGCGGGUUCGAGUCCCGUUCGGAACG
GUUCCGUUGGUGUUAUGGUAACGCGUCUCCCUCUUAAGGAGAAGACUGCGGGUUCGAGUCCCGUACGGAACG
GUUCCGUUGGUGUUAUGGUAACGCGUCUCCCUCUUAAGGAGAAGACUGCGGGUUCGGGUCCCGUACGGAACG
GUUCCGUUGGUGUUAUGAUAACGCGUCUCCUUCCUAAGGAGAAGAGAGCGGGUUCGAGUCCCGUCCGGAACG
GUUCCGUUGGUGUUACGGUAACGCCUUUCCCUCCUAAGGAGAAGACUGCGGGUUCGAGUCGCGUACGGAACG
GUUCCGUUGGUGUACUGGUAGCGGGUCACCCUCCUAAGGAGAAGACUGCGGGUUCGAGUCCCGUACGGAACG
GUUCCGUUGGUGUACUGGUAGCGCGUCUUCCUCCUAGGGAGAAGACUGCGGGUUCGAGUCCCGUACGGAACG

Yeast fitness, 0.585:
GUUCCGUUGGUGUCAGGGUAACGCGUCUACCUCCUAAGGAGAAGACUGCGGGUUCGAGUCCCGUACGCAACG

Yeast fitness, 0.618:
GUUCCGUUGGUGUGAUGGUAACGCGUGUCCUUCCUAAGGAGAAGACUGCGGGUUCGAGUCCCGUACGGAACG

Yeast fitness, 0.52:
GUUCCGUUGGUGUCAUGGUAACGCGUGUCCCUCCUAAGGAGAAGAGUGCGGGUUCGAGUCCCGUGCGGAACG

Yeast fitness, 0.591:
GUUCCGUUGGUGUCAUGGUAACGCGUCUGGCUCCUUAGGUGAAGACUGCGGGUUCGAGUCCCGUACGGAACG
